PubChem BioAssay
Activity calls are given as the source filed them.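 The calls were made as follows, unless noted: active = potentiation averaged over duplicate wells exceeding buffer-only control mean by more than 3 SD; inactive = the rest.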

Legend:
[1] = thallium flux activation in parental CHO cells, counter-screen for KCNQ1 potentiator project (AID 493006;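 active = duplicate-averaged activation above buffer control mean plus 5 SD of those controls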); conditions: parental CHO-K1 cells, FluxOR thallium flux, at 10 µM; stronger effect = higher value
Method in brief: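 Assay system: Untransfected host CHO-K1 cells with FluxOR thallium dye | Probe or stimulus: Potassium/thallium depolarization pulse | Schedule: Overnight 37 °C plating, 90 min RT dye, 20 min compound | Detection: Kinetic thallium-flux fluorescence | Read-out: Max-minus-min fluorescence over baseline, percent of buffer-to-R-L3 span | Benchmarks: Low control buffer, high control R-L3 activator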

[2] = target: Potassium voltage-gated channel subfamily KQT member 1 (Homo sapiens) (UniProt P51787); assay: KCNQ1 potassium channel potentiators, confirmation, FluxOR thallium flux, CHO cells, duplicates (AID 493007); conditions: KCNQ1 cell line, FluxOR thallium flux fluorescence, at 10 µM; stronger effect = higher value, % of reference activator effect, buffer zero;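 as to outcome: cells depolarized by a potassium plus thallium sulfate stimulus after compound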
Chain of Potassium voltage-gated channel subfamily KQT member 1 (Homo sapiens) (P51787 whole entry, looked up): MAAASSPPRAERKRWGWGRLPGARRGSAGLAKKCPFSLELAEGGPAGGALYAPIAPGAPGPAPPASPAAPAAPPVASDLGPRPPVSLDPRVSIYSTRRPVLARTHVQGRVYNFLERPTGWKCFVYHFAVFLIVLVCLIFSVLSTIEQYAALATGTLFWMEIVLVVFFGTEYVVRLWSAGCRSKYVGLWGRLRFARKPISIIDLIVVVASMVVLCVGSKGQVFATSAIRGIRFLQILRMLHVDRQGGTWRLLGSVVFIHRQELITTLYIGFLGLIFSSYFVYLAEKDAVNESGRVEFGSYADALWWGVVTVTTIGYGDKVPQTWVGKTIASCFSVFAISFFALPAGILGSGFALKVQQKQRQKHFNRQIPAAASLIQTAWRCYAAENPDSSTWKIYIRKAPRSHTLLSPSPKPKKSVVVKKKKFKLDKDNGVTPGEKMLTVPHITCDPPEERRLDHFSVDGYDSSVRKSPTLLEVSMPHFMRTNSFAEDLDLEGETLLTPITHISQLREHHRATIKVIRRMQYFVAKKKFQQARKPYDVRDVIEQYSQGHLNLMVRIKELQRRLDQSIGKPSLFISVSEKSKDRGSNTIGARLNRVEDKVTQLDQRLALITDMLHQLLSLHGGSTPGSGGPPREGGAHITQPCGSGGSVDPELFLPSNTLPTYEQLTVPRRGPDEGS
Method in brief: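 Material: KCNQ1-expressing CHO cell line; Incubation: FluxOR dye loading 90 min, compound exposure 20 min, room temperature; Detection: FluxOR Tl+ flux fluorescence, 10 s baseline plus 110 s recording; Read-out: percent activation between buffer and R-L3 responses; Control set: buffer-only wells as 0% and R-L3 activator as 100%; Replication: duplicate wells per compound.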

[3] = target: Potassium voltage-gated channel subfamily KQT member 2 (Rattus norvegicus) (UniProt O88943); assay: rat KCNQ2 channel potentiation, selectivity assay for KCNQ1 potentiator project, KCNQ2-CHO-K1 cells (AID 493009;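 active = mean duplicate potentiation above the buffer control mean plus 5 SD of buffer wells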;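 also: assay conditions were tuned for KCNQ1 rather than KCNQ2 modulators; signal is max minus min fluorescence divided by baseline after thallium stimulus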); conditions: FluxOR thallium flux fluorescence, at 10 µM; stronger effect = higher value, scaled: buffer 0, activator control 100
Chain of Potassium voltage-gated channel subfamily KQT member 2 (Rattus norvegicus) (O88943 whole entry, looked up): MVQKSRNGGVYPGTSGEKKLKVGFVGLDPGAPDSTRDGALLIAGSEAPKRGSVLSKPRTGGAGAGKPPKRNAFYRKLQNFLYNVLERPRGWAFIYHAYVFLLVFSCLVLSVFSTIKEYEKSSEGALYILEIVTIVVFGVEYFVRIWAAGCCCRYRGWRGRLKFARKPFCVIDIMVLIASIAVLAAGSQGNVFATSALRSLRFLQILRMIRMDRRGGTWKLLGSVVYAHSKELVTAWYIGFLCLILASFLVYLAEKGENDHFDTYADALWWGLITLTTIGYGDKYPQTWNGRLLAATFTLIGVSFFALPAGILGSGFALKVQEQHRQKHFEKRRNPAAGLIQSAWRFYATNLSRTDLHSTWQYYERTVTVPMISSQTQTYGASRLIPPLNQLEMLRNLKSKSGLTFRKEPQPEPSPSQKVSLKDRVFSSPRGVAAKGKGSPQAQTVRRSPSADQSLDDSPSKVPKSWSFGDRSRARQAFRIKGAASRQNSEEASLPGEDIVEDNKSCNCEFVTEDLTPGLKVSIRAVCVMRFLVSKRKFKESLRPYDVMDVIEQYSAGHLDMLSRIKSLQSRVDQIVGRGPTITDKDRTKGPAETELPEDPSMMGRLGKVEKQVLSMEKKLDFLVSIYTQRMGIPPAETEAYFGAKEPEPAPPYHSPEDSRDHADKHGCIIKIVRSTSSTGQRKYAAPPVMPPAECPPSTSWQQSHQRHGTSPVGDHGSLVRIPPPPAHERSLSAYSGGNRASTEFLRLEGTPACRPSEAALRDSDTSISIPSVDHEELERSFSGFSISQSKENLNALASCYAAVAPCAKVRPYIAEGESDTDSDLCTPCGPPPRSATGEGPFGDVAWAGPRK

[4] = target: Potassium voltage-gated channel subfamily KQT member 1 (Homo sapiens) (UniProt P51787); assay: KCNQ1 channel current potentiators, confirmation, orthogonal assay for KCNQ1 potentiator project, IonWorks patch clamp, KCNQ1-CHO cells (AID 493184;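 active = current rise at least 3 SD above the untreated control mean in each of two repeat wells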;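 as to current potentiation: percent change of the same well's current before compound addition so 0% = no change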); conditions: automated patch clamp current, at 10 µM; stronger effect = higher value
Method in brief: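 assay system = KCNQ1-expressing CHO cells | medium = external bath solution at pH 7.4 | probe or stimulus = 2,000 ms depolarization, -90 to +40 mV | compound dosing = 10 µM final, single point | measured by = automated voltage clamp, amphotericin B perforated patch | measure = percent current increase versus pre-compound level | replication = duplicates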

Compound | activation [1] | potentiation [2] | potentiation [3] | outcome [4] | outcome [1] | outcome [2] | outcome [3] | current potentiation [4]
O=S(=O)(NC(=S)NC1CCCCC1)c1ccc(Br)cc1 | 200% (active) | 52% (active) | 190% (active) | inactive |  |  |  | 
O=c1cc(-c2ccccc2)nc2c(-c3ccccc3)c(C(F)(F)F)[nH]n12 | 626% (active) | 282% (active) | 591% (active) | inactive |  |  |  | 
COc1ccc(C)c2sc(NC(=O)C3=COCCO3)nc12 |  |  |  | inactive | inactive | inactive | inactive | 
CC(=O)N[C@H]1[C@H](OC2CCCCC2)O[C@H](COC(C)=O)[C@@H](OC(C)=O)[C@@H]1OC(C)=O |  |  |  | inactive | inactive | inactive | inactive | 
COc1ccc2nc(NC(=S)NC(=O)c3ccco3)sc2c1 |  | 42% (active) | 175% (active) | inactive | inactive |  |  | 
N#Cc1ccc(-c2nc3ccc(Br)cc3c(=O)n2O)cc1 | 300% (active) | 120% (active) | 354% (active) | inactive |  |  |  | 
CN(C)CCNc1ncnc2c1sc1nc(N3CCCC3)c3c(c12)CC(C)(C)OC3 |  | 32% (active) |  | inactive | inactive |  | inactive | 
Cc1ccnc(NC(=O)CNC(=O)c2ccc3c(c2)OCO3)c1 |  |  |  | inactive | inactive | inactive | inactive | 
CCCCn1c(=S)[nH]c2ccccc2c1=O | 160% (active) | 50.5% (active) | 187% (active) | inactive |  |  |  | 
N=C1S/C(=C\c2ccco2)C(=O)N1c1nccs1 | 138% (active) |  | 186% (active) | inactive |  | inactive |  | 
O=C(CSc1ncnc2c1cnn2-c1ccc(F)cc1)NC1CCCC1 |  |  |  | inactive | inactive | inactive | inactive | 
O=C(O)C1C2CCC(O2)C1C(=O)NCCC1=CCCCC1 (stereo not given) |  |  |  | inactive | inactive | inactive | inactive | 
O=C(Nc1nnc(-c2ccc(Cl)cc2)o1)c1ccccc1Br | 228% (active) | 86.5% (active) | 234% (active) | inactive |  |  |  | 
CNC(C)C#Cc1ccc2sc3cccc(OC)c3c(=O)c2c1 (stereo not given) |  |  |  | inactive | inactive | inactive | inactive | 
COc1cccc(NC(=O)NCC2CCN(Cc3ccc(F)cc3)CC2)c1 |  |  |  | inactive | inactive | inactive | inactive | 
S=c1nc(SCc2ccccc2)[nH]c2ccccc12 | 458% (active) | 320% (active) | 500% (active) | inactive |  |  |  | 
CC(C)CCn1c(=S)[nH]c2ncccc2c1=O | 152% (active) |  |  | inactive |  | inactive | inactive | 
CC1CCCCN1C(=S)NC(=O)c1cccs1 (stereo not given) |  |  |  | inactive | inactive | inactive | inactive | 
COc1cc(Br)cc(C=Nc2cccc(C(F)(F)F)c2)c1O |  |  |  | inactive | inactive | inactive | inactive | 
CC(=O)NC1=C(NC2CCS(=O)(=O)C2)C(=O)c2ccccc2C1=O (stereo not given) |  |  |  | inactive | inactive | inactive | inactive | 

Compound | activation [1] | potentiation [2] | potentiation [3] | outcome [4] | outcome [1] | outcome [2] | outcome [3] | current potentiation [4]
CN(C(=O)CSc1ncnc2sc(-c3ccccc3)cc12)C1CCS(=O)(=O)C1 (stereo not given) | 529% (active) | 176% (active) | 501% (active) | inactive |  |  |  | 
COC(=O)c1sccc1NC(=O)CSc1ccccc1NS(=O)(=O)c1ccc(Cl)cc1 |  | 17.5% (active) |  | inactive | inactive |  | inactive | 
COc1ccc(NC2=NC3(CCCCC3)N=C(N)N2)cc1 |  |  |  | inactive | inactive | inactive | inactive | 
O=C(NC(=S)N1CCN(c2c(Cl)cccc2[N+](=O)[O-])CC1)c1cccs1 | 236% (active) | 156% (active) | 375% (active) | inactive |  |  |  | 
Cc1cccc(OCC(=O)O/N=C(\N)c2ccc(Cl)cc2)c1 |  |  |  | inactive | inactive | inactive | inactive | 
O=C(O)CCC(=O)Nc1ccc(-c2nc3ccc(C(=O)c4ccccc4)cc3[nH]2)cc1 |  |  |  | inactive | inactive | inactive | inactive | 
CCN(CC)c1ccc(/C=N/Nc2nc3ccccc3[nH]2)c(O)c1 |  |  |  | inactive | inactive | inactive | inactive | 
COc1ccc(C(=O)CC(=O)C(=O)Nc2ccc(C)c(Cl)c2)cc1 | 138% (active) | 26% (active) |  | inactive |  |  | inactive | 
Cn1ncc2c(O/N=C(\N)c3ccc(C(F)(F)F)cc3)ncnc21 |  |  |  | inactive | inactive | inactive | inactive | 
COc1ccc(S(=O)(=O)Nc2cccc3ccc(O)cc23)cc1 |  |  |  | inactive | inactive | inactive | inactive | 
Cc1ccc(-c2c(=O)n(O)c3ccccc3[n+]2[O-])cc1 | 202% (active) | 25% (active) | 184% (active) | inactive |  |  |  | 
O=C(NC(=S)N1CCN(c2ccccc2)CC1)c1c(F)cccc1F |  |  |  | inactive | inactive | inactive | inactive | 
O=C(NN=C1CCCC1)c1n[nH]c2c1CCC2 | 196% (active) | 35% (active) | 178% (active) | inactive |  |  |  | 
COc1ccc(CCNC(=O)c2ccc(N(C)S(=O)(=O)c3ccc(C)cc3)cc2)cc1OC |  |  |  | inactive | inactive | inactive | inactive | 
Cc1cc2ccccn2c1C(=S)NC(=O)c1ccccc1 | 290% (active) | 102% (active) | 370% (active) | inactive |  |  |  | 
C/C(=N\NS(=O)(=O)c1ccc(Br)cc1)c1cccs1 |  |  |  | inactive | inactive | inactive | inactive | 
CCSC(=S)c1c(C)[nH]n(-c2ccccc2)c1=O | 164% (active) | 30% (active) | 184% (active) | inactive |  |  |  | 
S=c1nc(C2CC2)[nH]c2ccccc12 | 414% (active) | 83.5% (active) | 351% (active) | inactive |  |  |  | 
CCCC(=O)Nc1cc(Cl)ccc1N1CCN(C(=O)CC)CC1 |  |  |  | inactive | inactive | inactive | inactive | 
O=C(CSc1nc2ccccc2[nH]1)N/N=C/c1ccncc1 |  |  |  | inactive | inactive | inactive | inactive | 

Compound | activation [1] | potentiation [2] | potentiation [3] | outcome [4] | outcome [1] | outcome [2] | outcome [3] | current potentiation [4]
COc1cccc(C(=O)NNC(=O)C(=O)Nc2cccc(Cl)c2C)c1 | 195% (active) | 128% (active) | 299% (active) | inactive |  |  |  | 
Cc1cc(C)n(-c2nc(NCCN(C)C)c3c4c(sc3n2)COC(C)(C)C4)n1 |  |  |  | inactive | inactive | inactive | inactive | 
CCOC(=O)c1c(N2C(=O)Nc3ccccc3N2O)n[nH]c1-c1cccc(Cl)c1 |  |  |  | inactive | inactive | inactive | inactive | 
C/C(=N\NC(=O)c1cc2ccccc2cc1O)c1ccc(C)o1 | 238% (active) | 114% (active) | 264% (active) | inactive |  |  |  | 
Fc1cccc(/C=N/Nc2ccc3ccccc3n2)c1 |  |  |  | inactive | inactive | inactive | inactive | 
COc1ccc(-c2sc(C(=O)c3ccc(Cl)cc3Cl)cc2CC(=O)O)cc1 |  |  |  |  | inactive | inactive | inactive | 33.9% (active)
O=C(Cn1c(=O)oc2ccccc21)N1CCN(c2ccc(N3CCOCC3)nn2)CC1 |  |  |  | inactive | inactive | inactive | inactive | 
COc1ccccc1NC(=O)C(=O)NNC(=O)c1ccco1 | 240% (active) | 62.5% (active) | 210% (active) | inactive |  |  |  | 
COc1ccc(CCN(C)C(=O)CSc2nnc(-c3ccco3)o2)cc1OC |  |  |  | inactive | inactive | inactive | inactive | 
OC1(c2ccc(Br)cc2)CCNCC1 |  |  |  | inactive | inactive | inactive | inactive | 
CCC(C)[C@H](N)c1nnc(SCC(=O)Nc2cccc(Cl)c2)o1 (stereo not given in full) | 210% (active) | 39.5% (active) | 162% (active) | inactive |  |  |  | 
Cc1ccc(CN2C(=O)CC(Nc3ccc(N4CCOCC4)cc3)C2=O)cc1 (stereo not given) |  |  |  | inactive | inactive | inactive | inactive | 
Cc1onc(-c2ccccc2)c1C(=O)N1CCN(S(=O)(=O)c2ccc(OC(F)(F)F)cc2)CC1 |  |  |  | inactive | inactive | inactive | inactive | 
CS(=O)(=O)NN1C(=O)c2ccccc2NC1c1ccccc1F (stereo not given) | 143% (active) | 32.5% (active) |  | inactive |  |  | inactive | 
CCCn1c(SCN2C(=O)c3ccccc3C2=O)nc2cc(Cl)ccc2c1=O | 179% (active) | 39.5% (active) | 196% (active) | inactive |  |  |  | 
COCCN(C(=O)COC(=O)/C=C/c1cccs1)c1c(N)n(Cc2ccccc2)c(=O)[nH]c1=O |  |  |  | inactive | inactive | inactive | inactive | 
O=C(COc1ccccc1F)Nc1ccc(S(=O)(=O)NCc2ccco2)cc1 |  |  |  | inactive | inactive | inactive | inactive | 
CC(NC(=O)c1ccncc1)C(C)(C)C (stereo not given) |  |  |  | inactive | inactive | inactive | inactive | 
O=C(Oc1c(-c2ccco2)oc2ccccc2c1=O)c1cccnc1 |  | 39.5% (active) | 187% (active) | inactive | inactive |  |  | 
Cc1ccc(-c2csc3ncnc(SCc4ccc(C(=O)O)cc4)c23)cc1 | 197% (active) | 36.5% (active) | 175% (active) | inactive |  |  |  | 
